Screens from PubChem.
Most compounds without a hit are left out; they make up all but 2.1% or so of the library.
LMPTP inh: LMPTP phosphatase inhibitors, primary screen, biochemical, fluorescence intensity, uHTS | Low molecular weight phosphotyrosine protein phosphatase (Homo sapiens), P24666 | recombinant LMPTP-A, OMFP fluorogenic substrate | inhibition, % at 20 µM | 360,000 tested, 0.22% active | AID 651560, 2012;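 active = compounds that cut the enzyme signal by at least half of the control window in the single-dose screen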;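 also: plate controls were DMSO wells with enzyme plus substrate for no effect and substrate without enzyme for full effect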
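test system = LMPTP-A | amount = 0.625 nM LMPTP-A final | reagent = fluorogenic phosphatase substrate OMFP at 400 µM final | incubation = 50 min at room temperature | benchmarks = no-enzyme low control, uninhibited high control | medium = Bis-Tris pH 6.0, DTT, detergent | signal = fluorescence intensity of OMFP turnover product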
GRK2 inh: compounds blocking aptamer binding on GRK2 – biochemical, human GRK2, bead flow cytometry, HTS, primary screen; FAM-aptamer displacement from GRK2; 330,000 tested, 0.59% active; Beta-adrenergic receptor kinase 1 (Homo sapiens), P25098; inhibition of aptamer binding, % at 10 µM;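 active = inhibition of aptamer binding above 40%, roughly 3 SD of noise, on plates passing a quality check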;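 also: median bead fluorescence of bound FAM aptamer so fluorescent compounds give negative values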
Target sequence (P25098 whole entry, looked up): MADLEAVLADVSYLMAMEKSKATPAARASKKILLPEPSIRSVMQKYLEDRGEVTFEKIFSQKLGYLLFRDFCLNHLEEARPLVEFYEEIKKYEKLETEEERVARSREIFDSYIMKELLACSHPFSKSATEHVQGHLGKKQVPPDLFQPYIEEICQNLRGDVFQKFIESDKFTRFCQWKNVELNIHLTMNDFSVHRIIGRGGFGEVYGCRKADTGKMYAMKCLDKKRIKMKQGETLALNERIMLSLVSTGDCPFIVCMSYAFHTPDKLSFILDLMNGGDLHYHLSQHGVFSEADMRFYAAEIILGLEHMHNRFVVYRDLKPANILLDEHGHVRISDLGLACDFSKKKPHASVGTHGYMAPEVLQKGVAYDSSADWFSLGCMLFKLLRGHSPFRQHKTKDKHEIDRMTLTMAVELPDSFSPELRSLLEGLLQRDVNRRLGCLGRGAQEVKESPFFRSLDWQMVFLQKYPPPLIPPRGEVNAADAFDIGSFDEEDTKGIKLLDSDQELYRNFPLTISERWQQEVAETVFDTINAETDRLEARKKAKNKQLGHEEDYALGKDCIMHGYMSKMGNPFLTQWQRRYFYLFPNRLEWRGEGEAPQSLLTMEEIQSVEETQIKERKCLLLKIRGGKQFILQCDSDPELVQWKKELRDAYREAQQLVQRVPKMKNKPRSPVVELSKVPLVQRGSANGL
Scp1 inh: Scp-1 phosphatase inhibitors, primary screen, biochemical, colorimetric, uHTS; Recombinant Scp1, phosphopeptide, malachite green phosphate absorbance; 340,000 tested, 0.88% active; inhibition, % at 20 µM; Carboxy-terminal domain RNA polymerase II polypeptide A small phosphatase 1 (Homo …;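 active = inhibition above about 50% at 20 µM, limit read from the data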;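 also: plate controls were DMSO wells with enzyme for no effect and wells lacking enzyme for full effect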
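Material: truncated SCP-1 phosphatase (76-261aa) / Buffer or medium: 50 mM Tris acetate pH 5.5, 0.005% Tween-20, 10 mM MgCl2 / Compound dosing: one concentration, 20 µM, with 1.0% DMSO / Incubation: 45 min room-temperature reaction, 5 min colour, 30 min stabiliser / Detection: colorimetric free-phosphate detection, absorbance 630 nm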
SUMO1 PPI mod: modulators of SUMO1 protein-protein interactions, primary screen, biochemical, uHTS | SUMO1 binding to a labelled peptide, TR-FRET, 1 h | inhibition, % at 20 µM | 360,000 tested, 0.33% active; in the data active = inhibition above about 37%
DNMT1 inh: human DNMT1 methyltransferase inhibitors, primary screen, biochemical, molecular beacon, fluorescence, HinP1I cleavage, uHTS; 360,000 tested, 0.83% active; inhibition (reported as % activation of signal), % at 10 µM; in the data active = inhibition above about 50%
STEP block: STEP phosphatase inhibitors, primary screen, biochemical, fluorescence intensity, uHTS; inhibition, % at 20 µM; recombinant STEP, OMFP fluorogenic substrate; 360,000 tested, 0.25% active;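 active = inhibition at 20 µM, scaled per plate between control wells, above about 37%, limit read from the data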;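 also: 0% = DMSO with enzyme and substrate and 100% = substrate only without enzyme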
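System: STEP (striatal-enriched tyrosine phosphatase) enzyme, cell-free; medium: Bis-Tris pH 6.0 buffer with DTT, detergent; dosing: 20 µM, 1% DMSO; times: reaction 20 min, ambient temperature; detection: fluorescence, 480/540 nm; read-out basis: normalized % inhibition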
GRK2 inh confirm: GRK2 aptamer-displacing inhibitors, retest, confirmation, biochemical, cherry pick 1, bead flow cytometry; AID 504451, 2011; bead-bound GRK2, FAM-aptamer displacement; aptamer displacement, % at 10 µM; 2,000 tested, 4% active; shares compounds with GRK2 inh;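 active = aptamer displacement above 40%, near three times the noise of non-fluorescent compounds, on plates passing quality checks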;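 also: negative values mostly reflect intrinsic compound fluorescence rather than true enhancement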
Aptamer quench: counter-screen for GRK2 aptamer inhibitors: fluorescent aptamer quenchers; shares compounds with GRK2 inh; 110 tested, under 10 active; Fluorescent RNA aptamer beads, quenching, flow cytometry; active compounds read high; AID 504521; fluorescence change (kMESF span), kMESF (test concentration not listed);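 active = compounds whose bead fluorescence drops by more than 37 kMESF across the dose range, marking them as dye quenchers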
FAM quench CP1: aptamer fluorescence quenching in GRK2 counter-screen; fluorescence response (% of DMSO), % at 10 µM; 2,000 tested, under 10 active; shares compounds with GRK2 inh; Carboxyfluorescein RNA aptamer on beads, flow cytometry quenching; active compounds read low;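 active = compounds that quench the bead-bound fluorescent RNA probe, cutting fluorescence to under half of the solvent control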;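 also: counterscreen run without GRK2 so only probe quenching by compound is measured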
GRK2 confirm 2: GRK2 aptamer-displacing inhibitors, hit retest, confirmation, biochemical, cherry pick 2, bead flow cytometry; shares compounds with GRK2 inh; bead-bound GRK2, FAM-aptamer displacement; inhibition of aptamer binding, % at 10 µM; 360 tested, under 10 active;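 active = inhibition of aptamer binding above 40%, about triple the noise seen with nonglowing compounds, on plates passing quality control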;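 also: negative values mostly come from compounds that fluoresce themselves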
FAM quench CP2: aptamer fluorescence quenching in GRK2 counter-screen; fluorescence response vs DMSO, % at 10 µM; 360 tested, under 10 active; shares compounds with GRK2 inh; carboxyfluorescein RNA aptamer beads, flow cytometry quenching; active compounds read low; AID 588494;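 active = response vs DMSO under 50%, meaning signal dropped by over half, treated as fluorescence quencher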;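 also: labelled aptamer on streptavidin beads without GRK2 as a quench counter-screen; 100% = bead fluorescence of DMSO wells and lower means quenching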
* marks the source's active call; other numbers are inactive results; nt = no result given.

SMILES	LMPTP inh	GRK2 inh	Scp1 inh	SUMO1 PPI mod	DNMT1 inh	STEP block	GRK2 inh confirm	FAM quench CP1	others
Cc1cccc(NC(=O)CCS(=O)(=O)c2ccc(Cl)cc2)c1	0	3	-10	1	-3	-1	nt	nt	GRK2 confirm 2=0;FAM quench CP2=100
Cc1ccc2cccc(N=Cc3c(C)[nH]n(-c4ccccc4)c3=O)c2n1	5	0	-14	-12	-9	-2	-7	98
CC(C)NC(=O)c1cc2c(-c3ccc(Cl)cc3)nn(C)c2s1	0	1	-15	-1	5	2	nt	nt
COCCN(C(=O)C1CC(=O)N(Cc2ccc(C)cc2)C1)c1c(N)n(CC(C)C)c(=O)[nH]c1=O (stereo not given)	1	0	0	1	-2	-3	nt	nt
COc1cc(C(=O)NCCN2C(=O)S/C(=C\c3ccc(F)cc3)C2=O)ccc1OCC(=O)N1CCOCC1	nt	5	-4	nt	nt	nt	nt	nt
c1cc(N2CCOCC2)ccc1-c1ccc2nncn2c1	-1	nt	nt	-38	8	2	nt	nt
O=C(CCc1nnc2ccc(N3CCC4(CC3)OCCO4)nn12)Nc1ccc(F)cc1	-2	0	-2	-3	2	-1	nt	nt
COC(OC)c1ccnc(-c2ccc(OC(=O)c3ccc(F)cc3)cc2)n1	1	59*	-2	-1	-4	-1	2	91
O=C(NCc1ccccc1F)c1cccc(S(=O)(=O)N2CCCCCC2)c1	-2	1	-8	0	-5	-2	nt	nt
CCOC(=O)N1CCN(C(=O)CCC(=O)N2CCOc3ccc(C)cc32)CC1	-1	93*	-4	0	4	-7	-2	98
CCn1c(C)[n+](CCOC(C)=O)c2cc(Cl)c(Cl)cc21	-2	0	-1	3	1	1	nt	nt
COc1ccc(-c2csc(Nc3ccc(S(N)(=O)=O)cc3)n2)cc1	2	44*	0	2	-33	0	nt	nt	GRK2 confirm 2=-11;FAM quench CP2=100
COc1cccc(OC)c1C(=O)OCC(=O)NCC(C)C	0	96*	0	1	-1	-3	-3	95
NC(=O)c1ccsc1NC(=O)CS(=O)(=O)c1ccccc1	-1	0	-4	3	0	0	nt	nt	GRK2 confirm 2=9;FAM quench CP2=98
Cc1cc(NC(=O)CCCn2nc(C)c([N+](=O)[O-])c2C)no1	1	51*	-13	9	0	2	0	98
COc1cc(/C=C2\CCc3c2nc2ccccc2c3C(=O)O)cc(OC)c1OC	8	62*	71*	48*	97*	42*	45*	100	Aptamer quench=0.3
CCCCN1CC(=O)N2[C@H](c3ccc(Cl)cc3)[C@@H]3C(=O)N(CC)C(=O)[C@@H]3[C@]2(C)C1=O	-2	0	-6	-7	5	-1	nt	nt
CCC(Oc1ccccc1)C(=O)Nc1nnc(S(=O)(=O)Nc2ccccc2)s1 (stereo not given)	2	49*	-15	10	5	-1	-3	104
CCOc1cc(NC(=O)C2CC2)c(OCC)cc1NC(=O)c1cccc(F)c1	0	1	-8	-1	7	-1	nt	nt
O=c1[nH][nH]c2c1C(c1ccc(F)cc1)OC(CCc1ccccc1)C2 (stereo not given)	-1	nt	nt	6	nt	nt	nt	nt
O=C(COc1ccccc1)Nc1cc(NC(=O)COc2ccccc2)cc(C(=O)O)c1	0	0	-14	5	-2	-1	nt	nt
COc1ccc(CN(C)CCCn2ccc(N)nc2=O)cc1OC	-3	nt	nt	3	2	0	nt	nt
COc1ccc([C@@H]2C[C@H]3[C@@H](CN2S(=O)(=O)c2ccccc2)C(=O)C[C@@H](c2cccc(Cl)c2)N3S(=O)(=O)c2ccc(C)cc2)cc1	2	nt	nt	2	-8	-1	nt	nt
O=C(O)C1OC(C(=O)O)C(C(=O)O)C1C(=O)O (stereo not given)	-3	nt	5	15	0	2	nt	nt
NC(=O)c1ccsc1NC(=O)COC(=O)CNC(=O)c1ccc(F)cc1	3	55*	10	9	4	2	-1	104
SMILES	LMPTP inh	GRK2 inh	Scp1 inh	SUMO1 PPI mod	DNMT1 inh	STEP block	GRK2 inh confirm	FAM quench CP1	others
COc1ccccc1Oc1c(C)oc2c(CN3CCOCC3)c(O)ccc2c1=O	0	58*	1	-4	-2	-2	3	99
COCC(C)n1c(C)cc(C(=O)COC(=O)c2c(C)nn(-c3ccccc3)c2C)c1C (stereo not given)	2	0	-12	-3	-11	1	nt	nt
CC1CCN(C(=O)CSc2ccc(-c3cccnc3)nn2)CC1	1	2	0	5	0	0	nt	nt
CCOC(=O)C(=Cc1ccc(N(C)C)cc1)C(=O)c1ccccc1	2	nt	nt	5	2	0	nt	nt
CCOc1ccc2nc(NS(=O)(=O)c3ccc4c(c3)n(C)c(=O)n4C)sc2c1	-1	61*	-2	14	3	2	-4	95
Cc1cc(Cl)c2oc(C(=O)NC3CCC(O)CC3)c(C)c2c1 (stereo not given)	0	65*	34	8	0	0	0	97
C=C[C@H]1[C@H](OC2OC(CO)C(O)C(O)C2O)OC=C(C(=O)OC)[C@H]1C[C@H]1CC(=O)C[C@H](CC(=O)CCc2ccc(O)cc2)O1 (stereo not given in full)	nt	97*	-1	nt	nt	nt	3	97
CC12CCC(c3n[nH]c(=S)nc31)C2(C)C (stereo not given)	-2	73*	-2	2	2	-4	nt	nt	GRK2 confirm 2=9;FAM quench CP2=98
Cc1ccc(CNC(=O)Cn2nnc(C(=O)Nc3cccc(C)c3C)c2N)cc1	2	0	-8	0	5	-4	nt	nt
